Laboratory results: ChEMBL document CHEMBL1154956, “Stereospecific synthesis of oximes and oxime ethers of 3-azabicycles: A SAR study towards antimicrobial agents” (2010)
≈ marks a conversion by molar mass, not a printed value.

Columns and labels:
Type in all cases: functional
Candida parapsilosis = test: Antifungal activity against Candida parapsilosis by NCCLS broth microdilution method
In short: (§1)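 MIC90 was taken as the lowest concentration that inhibited 90% of pathogen growth after incubation, reported in μg/mL. Broth dilution followed the NCCLS reference standards: M27-A for yeasts and the proposed standard for conidium-forming filamentous fungi. Fluconazole was the reference drug.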

Candida albicans = test: Antifungal activity against Candida albicans by NCCLS broth microdilution method; in short: as §1
Staphylococcus aureus = test: Antibacterial activity against Staphylococcus aureus by NCCLS broth microdilution method
Klebsiella pneumoniae = test: Antibacterial activity against Klebsiella pneumoniae by NCCLS broth microdilution method
Cryptococcus neoformans = test: Antifungal activity against Cryptococcus neoformans by NCCLS broth microdilution method; in short: as §1
Pseudomonas aeruginosa = test: Antibacterial activity against Pseudomonas aeruginosa by NCCLS broth microdilution method
Bacillus subtilis = test: Antibacterial activity against Bacillus subtilis by NCCLS broth microdilution method
Aspergillus niger = test: Antifungal activity against Aspergillus niger by NCCLS broth microdilution method; in short: as §1
[1] = Lodderomyces parapsilosis, read-out: MIC90
[2] = Candida albicans, read-out: MIC90
[3] = Staphylococcus aureus, read-out: MIC90
[4] = Klebsiella pneumoniae, read-out: MIC90
[5] = Cryptococcus neoformans, read-out: MIC90
[6] = Pseudomonas aeruginosa, read-out: MIC90
[7] = Bacillus subtilis, read-out: MIC90
[8] = Aspergillus niger, read-out: MIC90

Compound | MIC90 (Candida parapsilosis) [µg/mL] | MIC90 (Candida albicans) [µg/mL] | MIC90 (Staphylococcus aureus) [µg/mL] | MIC90 (Klebsiella pneumoniae) [µg/mL] | MIC90 (Cryptococcus neoformans) [µg/mL] | MIC90 (Pseudomonas aeruginosa) [µg/mL] | MIC90 (Bacillus subtilis) [µg/mL] | MIC90 (Aspergillus niger) [µg/mL] | MIC90 (Candida parapsilosis; [1]) [µg/mL] | MIC90 (Candida albicans; [2]) [µg/mL] | MIC90 (Staphylococcus aureus; [3]) [µg/mL] | MIC90 (Klebsiella pneumoniae; [4]) [µg/mL] | MIC90 (Cryptococcus neoformans; [5]) [µg/mL] | MIC90 (Pseudomonas aeruginosa; [6]) [µg/mL] | MIC90 (Bacillus subtilis; [7]) [µg/mL] | MIC90 (Aspergillus niger; [8]) [µg/mL]
CON=C1C2CC(C)CC1C(c1cccc(F)c1)NC2c1cccc(F)c1 (stereo in doubt; 56a) | – | 32 (≈ 86.4 µM) | – | – | – | – | – | 64 (≈ 173 µM) | 32 (≈ 86.4 µM) | – | 16 (≈ 43.2 µM) | 64 (≈ 173 µM) | 64 (≈ 173 µM) | 64 (≈ 173 µM) | 16 (≈ 43.2 µM) | –
CC1CC2C(=NO)C(C1)C(c1cccc(F)c1)NC2c1cccc(F)c1 (stereo in doubt; 50b) | 32 (≈ 89.8 µM) | 64 (≈ 180 µM) | 32 (≈ 89.8 µM) | 64 (≈ 180 µM) | 64 (≈ 180 µM) | 32 (≈ 89.8 µM) | >128 | 32 (≈ 89.8 µM) | – | – | – | – | – | – | – | –
CON=C1C2CC(C)CC1C(c1ccc(F)cc1)NC2c1ccc(F)cc1 (configuration not stated) | – | – | – | – | – | – | – | – | 64 (≈ 173 µM) | 16 (≈ 43.2 µM) | 4 (≈ 10.8 µM) | 8 (≈ 21.6 µM) | 8 (≈ 21.6 µM) | 16 (≈ 43.2 µM) | 16 (≈ 43.2 µM) | 16 (≈ 43.2 µM)
CC1CC2C(=NO)C(C1)C(c1cccc(Cl)c1)NC2c1cccc(Cl)c1 (configuration not stated) | – | – | – | – | – | – | – | – | 128 (≈ 329 µM) | 64 (≈ 164 µM) | 64 (≈ 164 µM) | 32 (≈ 82.2 µM) | > 128 | 64 (≈ 164 µM) | 32 (≈ 82.2 µM) | 64 (≈ 164 µM)
CC1CC2C(=NO)C(C1)C(c1ccc(Cl)cc1)NC2c1ccc(Cl)cc1 (configuration not stated) | – | – | – | – | – | – | – | – | 64 (≈ 164 µM) | 64 (≈ 164 µM) | 32 (≈ 82.2 µM) | 16 (≈ 41.1 µM) | 64 (≈ 164 µM) | 32 (≈ 82.2 µM) | 32 (≈ 82.2 µM) | 32 (≈ 82.2 µM)
CC1CC2C(=NO)C(C1)C(c1ccc(F)cc1)NC2c1ccc(F)cc1 (configuration not stated) | – | – | – | – | – | – | – | – | 64 (≈ 180 µM) | 32 (≈ 89.8 µM) | 8 (≈ 22.4 µM) | 32 (≈ 89.8 µM) | 32 (≈ 89.8 µM) | 64 (≈ 180 µM) | 64 (≈ 180 µM) | 64 (≈ 180 µM)

Now from value to molecule:

MIC90 (Candida parapsilosis) [µg/mL] | MIC90 (Candida albicans) [µg/mL] | MIC90 (Staphylococcus aureus) [µg/mL] | MIC90 (Klebsiella pneumoniae) [µg/mL] | MIC90 (Cryptococcus neoformans) [µg/mL] | MIC90 (Pseudomonas aeruginosa) [µg/mL] | MIC90 (Bacillus subtilis) [µg/mL] | MIC90 (Aspergillus niger) [µg/mL] | MIC90 (Candida parapsilosis; [1]) [µg/mL] | MIC90 (Candida albicans; [2]) [µg/mL] | MIC90 (Staphylococcus aureus; [3]) [µg/mL] | MIC90 (Klebsiella pneumoniae; [4]) [µg/mL] | MIC90 (Cryptococcus neoformans; [5]) [µg/mL] | MIC90 (Pseudomonas aeruginosa; [6]) [µg/mL] | MIC90 (Bacillus subtilis; [7]) [µg/mL] | MIC90 (Aspergillus niger; [8]) [µg/mL] | Compound
32 (≈ 89.8 µM) | 16 (≈ 44.9 µM) | 32 (≈ 89.8 µM) | 64 (≈ 180 µM) | 16 (≈ 44.9 µM) | 128 (≈ 359 µM) | 32 (≈ 89.8 µM) | 4 (≈ 11.2 µM) | – | – | – | – | – | – | – | – | CC1CC2C(=NO)C(C1)C(c1ccccc1F)NC2c1ccccc1F (stereo in doubt; 49b)
– | – | – | – | – | – | – | – | > 128 | > 128 | 128 (≈ 399 µM) | > 128 | > 128 | > 128 | > 128 | > 128 | CC12CCCC(/C1=N\O)C(c1ccccc1)NC2c1ccccc1 (configuration not stated)
– | – | – | – | – | – | – | – | 32 (≈ 89.8 µM) | 16 (≈ 44.9 µM) | 16 (≈ 44.9 µM) | 32 (≈ 89.8 µM) | 32 (≈ 89.8 µM) | 64 (≈ 180 µM) | 64 (≈ 180 µM) | 64 (≈ 180 µM) | CC12CCCC(/C1=N\O)C(c1ccc(F)cc1)NC2c1ccc(F)cc1 (configuration not stated)
– | – | – | – | – | – | – | – | > 128 | > 128 | 128 (≈ 336 µM) | > 128 | 128 (≈ 336 µM) | > 128 | 128 (≈ 336 µM) | > 128 | COc1cccc(C2NC(c3cccc(OC)c3)C3(C)CCCC2/C3=N\O)c1 (configuration not stated)
– | – | – | – | – | – | – | – | 64 (≈ 162 µM) | 64 (≈ 162 µM) | 32 (≈ 81.1 µM) | 32 (≈ 81.1 µM) | 128 (≈ 324 µM) | 64 (≈ 162 µM) | 32 (≈ 81.1 µM) | 128 (≈ 324 µM) | CO/N=C1\C2CCCC1(C)C(c1ccccc1OC)NC2c1ccccc1OC (configuration not stated)
– | – | – | – | – | – | – | – | 64 (≈ 180 µM) | 32 (≈ 89.8 µM) | 64 (≈ 180 µM) | 32 (≈ 89.8 µM) | > 128 | 128 (≈ 359 µM) | 128 (≈ 359 µM) | 128 (≈ 359 µM) | CC12CCCC(/C1=N\O)C(c1cccc(F)c1)NC2c1cccc(F)c1 (configuration not stated)
– | – | – | – | – | – | – | – | 128 (≈ 336 µM) | > 128 | 64 (≈ 168 µM) | 128 (≈ 336 µM) | 64 (≈ 168 µM) | 128 (≈ 336 µM) | 64 (≈ 168 µM) | 128 (≈ 336 µM) | COc1ccccc1C1NC(c2ccccc2OC)C2(C)CCCC1/C2=N\O (configuration not stated)
16 (≈ 39.7 µM) | – | – | 4 (≈ 9.92 µM) | 16 (≈ 39.7 µM) | 4 (≈ 9.92 µM) | 8 (≈ 19.8 µM) | 32 (≈ 79.3 µM) | – | 8 (≈ 19.8 µM) | 4 (≈ 9.92 µM) | – | – | – | – | – | CON=C1C2CC(C)CC1C(c1ccccc1Cl)NC2c1ccccc1Cl (stereo in doubt; 58a)
